From PubChem
NF-kB neuron act = NF-kB expression increase, human neuronal cells; NF-kB reporter expression; hits give high values; fold change at 12.5 µM; actives 1.6% (n = 190,000); AID 1239; in the data active means fold change above about 3.3
Pf gametocyte = inhibitors of late stage P. falciparum gametocyte viability; P. falciparum stage V gametocytes, ATP luminescence, 24 h; inhibition, % at 10.9 µM; actives 0.065% (n = 150,000); AID 743093;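 active means inhibition above the mean plus 3 SD of compounds within the control limits, set per campaign, cut at about 38% in these data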
STAT1 activator = activators of IFN-gamma induced STAT1 signaling; NIH 3T3 STAT1-luciferase reporter, luminescence; 100% = IFN-gamma alone, no compound; activation (% of control), % at 5.5 µM; actives 2.6% (n = 200,000); AID 932;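 active means activation above the screen-wide mean activation plus 3 SD, cut at about 130% in these data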
STAT1 blocker = inhibitors of IFN-gamma induced STAT1 signaling; inhibition, % at 5.5 µM; NIH 3T3 STAT1-luciferase reporter, luminescence; actives 0.35% (n = 200,000); AID 920;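 active means inhibition above a set limit, the mean inhibition across all tested compounds plus 3 SD, cut at about 34% in these data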
STAT3 act = activators of IL-6 induced STAT3 signaling. U3A cells, IL-6 STAT3-luciferase reporter, luminescence; 100% = signal with IL-6 EC80 alone. activation (% of control), % at 5.6 µM. actives 0.91% (n = 190,000);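 active means activation above the screen-wide mean of compound activation plus 3 SD, cut at about 130% in these data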
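Material: STAT1-lacking human U3A cells, STAT3 luciferase reporter | Benchmarks: IL-6-only wells as 100% reference | Probe or stimulus: IL-6 (33 ng/mL) | Timing: Compound 1 h, then IL-6 6 h at 37 °C | Detection: Luminescence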
APP 5'UTR act = APP 5'UTR luciferase reporter activation; activation, % at 2 µM; SH-SY5Y APP 5'UTR luciferase reporter, luminescence; zero percent = DMSO vehicle wells; actives 1% (n = 190,000);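 active means activation above a set limit, based on mean plus 3 SD of controls, cut at about 140% in these data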
Hits are given with their value; n = inactive; x = no result given. Sampled rows, rich in hits. Any-hit rate of the full collection: about 3.9%.

SMILES | NF-kB neuron act | Pf gametocyte | STAT1 activator | STAT1 blocker | STAT3 act | APP 5'UTR act
Fc1ccccc1N=C1NN=C(c2ccccc2)CS1 | 4.6 | n | 143 | n | n | 158
Cc1nnc(NC(=O)C2COc3ccccc3O2)s1 (stereo not given) | n | x | 128.9 | n | n | n
Cc1ccc2c(c1)c1cccc3c1n2CCN3CCC(N)=O | n | x | 142.9 | n | n | n
COc1ccc2oc(C(=O)NC(C)(C)C)c(C)c2c1 | n | n | 145.5 | n | n | n
CCOC(=O)c1cnc(SCC(C)C)nc1N | 4.67 | x | 136.7 | n | n | 145.8
CC(Sc1nc(-c2ccc(F)cc2)cs1)C(=O)Nc1ccc(Cl)cn1 (stereo not given) | n | x | n | n | n | n
O=C(NC1=NCCS1)c1cccc(OC(F)F)c1 | 4.1 | n | 140 | n | n | 150
C=CCn1c(SCC2CCCCO2)nc2sc(CC)cc2c1=O (stereo not given) | x | n | x | x | x | x
CC(=O)Nc1sc2c(c1C#N)CCCCC2 | n | n | n | n | n | n
Cn1c(=N)n(CC(=O)c2cccs2)c2ccccc21 | 3.89 | n | 133.6 | n | 137.0 | 159.9
CCc1nnc(NC(=O)c2c(OC)cccc2OC)s1 | n | n | n | n | n | n
Brc1ccc(Nc2nc(-c3cccnc3)cs2)cc1 | n | n | 131 | n | 165 | n
CCN(c1ccc(N=Cc2c(O)n(Cc3ccc(OC)cc3)c(=O)c3ccccc23)cc1)C(C)C | n | n | n | n | n | n
Cc1ccnc(NC(=O)c2cccc(NC(=O)c3ccc(Cl)cc3)c2)c1 | x | n | x | x | x | x
O=C(Nc1ccccc1)c1ccc(-c2ccccc2Cl)o1 | n | n | n | n | n | n
c1cncc(-c2nnc(SCCSc3nnc(-c4cccnc4)o3)o2)c1 | x | x | n | n | n | n
O=C(O)c1ccc(CSc2nc3ccccc3o2)cc1 | n | x | n | n | n | n
COc1cccc(-c2nc(N3CCCCC3)c3ccccc3n2)c1O | x | n | x | x | x | x
O=[N+]([O-])c1ccccc1/C=C/CN1CCN(Cc2ccc3c(c2)OCO3)CC1 | x | n | x | x | x | x
O=C(COc1ncnc2ccccc12)c1ccc(Cl)cc1 | n | n | 133.8 | n | n | n
O=C(C1CCN(Cc2ccc(F)cc2)CC1)N(CCc1ccccc1)Cc1ccccc1 | n | x | n | n | n | n
O=C(O)/C=C/c1cn(-c2ccccc2)nc1-c1ccc(-c2ccc([N+](=O)[O-])cc2)o1 | x | n | x | x | x | x
CCOc1cc(Cl)c(NC(=O)c2ccco2)cc1OCC | n | n | n | n | n | n
Clc1ncnc2c1oc1ccccc12 | n | x | 142 | n | 134 | n
COC(=O)c1ccc(COc2ccccc2[N+](=O)[O-])o1 | n | n | n | n | n | n
SMILES | NF-kB neuron act | Pf gametocyte | STAT1 activator | STAT1 blocker | STAT3 act | APP 5'UTR act
CC(C)CC(c1nnnn1Cc1ccc(F)cc1)N1CCC(C(N)=O)CC1 (stereo not given) | n | x | n | n | n | n
O=C1C(Cc2c[nH]c3ccccc23)NC(=S)N1Cc1ccccc1 (stereo not given) | n | n | n | n | n | n
CC(=O)Nc1ccc(NC(=S)Nc2ccc(Br)cc2)cc1 | x | n | x | x | x | x
S=c1[nH]nc(-c2ccco2)n1-c1ccc(Br)cc1 | x | n | x | x | x | x
CC(=O)c1csc(Nc2ccccc2Cl)n1 | x | n | x | x | x | x
O=c1oc2ccccc2cc1-c1nc(-c2ccccc2)no1 | 4.12 | x | 144.6 | n | n | n
NS(=O)(=O)c1cc(C(=O)OCC(=O)c2ccc3c(c2)OCCO3)ccc1Cl | 9.84 | n | n | n | n | n
CNC(=O)c1ccsc1NC(=O)c1sc2ccccc2c1Cl | n | x | n | n | n | n
CCc1nc(NCc2ccccn2)c2oc3ccccc3c2n1 | n | x | x | x | x | x
O=C(/C=C/c1ccccc1Cl)NCc1cccs1 | n | n | 131 | n | n | n
COc1cccc(-c2nc(-c3ccc(Br)o3)no2)c1 | x | n | x | x | x | x
Cc1cc(=O)[nH]c(N/N=C/c2c(C)nn(-c3ccccc3)c2Cl)n1 | x | n | x | x | x | x
N#Cc1c(NC(=O)c2ccccc2)sc2c1CCCCC2 | 3.8 | x | 136 | n | n | 198
c1ccc(-c2noc(-c3ccc4c(c3)OCO4)n2)cc1 | 3.88 | n | n | n | n | 167.3
CN(C(=O)c1ccc(NC(=O)C2CCCN(C(=O)OC(C)(C)C)C2)cc1)C1CCC1 (stereo not given) | x | n | x | x | x | x
CCOC(=O)C(C)On1c(-c2ccc(Cl)cc2)nc2ccc([N+](=O)[O-])cc21 (stereo not given) | 5.8 | x | 132.9 | n | n | n
Cc1ccc(-n2nc(C)c3c2OC(N)=C(C#N)C3c2ccccc2F)cc1 (stereo not given) | n | x | n | n | 146 | n
COc1cc(CN2CCN(C(=O)CC(C)C)CC2)c([N+](=O)[O-])cc1OC | x | n | x | x | x | x
CCCn1c(/C=C/c2ccccc2)nc2ccccc21 | 5.57 | x | 144.5 | n | n | n
CCCCOc1ccc(-c2[nH]ncc2C=O)cc1 | n | x | 134.6 | n | n | n
O=C(COc1ccc(Br)cc1Cl)c1ccc[nH]1 | n | n | 137 | n | n | n
O=C(Nc1nc(-c2nc3ccccc3s2)cs1)C1COc2ccccc2O1 (stereo not given) | n | x | 132.5 | n | n | n
Cn1ncc(N=Cc2ccccc2)c1C(N)=O | n | n | n | n | n | n
CNC(=O)c1oc(-c2ccccc2)nc1C | n | n | n | n | n | n
O=C(OCc1ccccc1)c1ccc2c(c1)-c1ccccc1C2=O | n | x | n | n | n | n
SMILES | NF-kB neuron act | Pf gametocyte | STAT1 activator | STAT1 blocker | STAT3 act | APP 5'UTR act
Cc1cnc(NC(=O)c2cc3c(s2)CCCC3)s1 | 4.1 | n | n | 42 | n | 173
COc1cc(C(=O)NC(C)c2cccc3ccccc23)cc(OC)c1OC (stereo not given) | x | n | x | x | x | x
Cc1cc(C(=O)COC(=O)c2cccnc2Cl)c(C)n1CC1CCCO1 (stereo not given) | n | n | n | 80 | n | n
COc1ccc(-c2cc(-c3ccccc3O)[nH]n2)cc1 | 7.1 | x | n | n | n | 192
COC(=O)c1ccc(/C=C/c2ccc3cccc(OC(C)=O)c3n2)cc1 | 3.73 | n | n | n | n | n
COc1ccc2cc(C(=O)NCc3ccco3)c(=O)oc2c1 | 3.87 | n | n | n | n | n
Cc1cccc2nc(COc3ccc(Cl)c4cccnc34)cn12 | n | n | 129 | n | n | n
CN1CCN(C(=O)c2cccc(COc3cc(Cl)ccc3Cl)c2)CC1 | n | x | n | n | n | n
CNc1ccccc1C(=O)OCC(=O)c1ccc(F)cc1 | n | n | 132.5 | n | n | n
CC(=O)NC(=S)Nc1ccc(-c2nc3ccc(C)cc3s2)cc1 | 3.7 | n | n | n | n | n
COC(=O)c1[nH]c2ccc(C)cc2c1NC(=O)CN1CCN(c2ccccc2)CC1 | n | n | n | n | n | n
